Screens as filed in PubChem BioAssay.
HDAC3 inh = blocks human histone deacetylase 3 | O15379 | recombinant HDAC3, fluorogenic peptide/trypsin coupled, fluorescence | inhibition, % at 8.3 µM | 320,000 compounds, 0.15% hits; in the data active = inhibition above about 26%, passing the limit was not always enough; inconclusive = no clear call, values can overlap the other calls
HKDC1 inhibitor = inhibitors of human hexokinase HKDC1. Q2TB90. 340,000 compounds, 0.16% hits. recombinant HKDC1, G6PDH/diaphorase resazurin coupled fluorescence. inhibition, % at 20 µM;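 active = inhibition above about 35% when tested at 20 µM, limit read from the data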;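 note: plate controls were DMSO wells with enzyme for no effect and DMSO wells lacking enzyme for full effect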
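Test system: recombinant HKDC1 (HK5) hexokinase enzyme, produced in-house / Doses: 20 µM test compound, 1% DMSO / Timing: 90 min, room temperature / Detection: G6PDH/diaphorase-coupled fluorescence, 1 mM NADP, 100 µM resazurin, 525/613 nm / Control set: DMSO wells with and without enzyme mix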
ATG4B inh = inhibitors of human ATG4B cysteine protease | Q9Y4P1 | ATG4B cleavage of LC3-PLA2, NBD-HPC fluorescence, 1 h | inhibition, % at 8.33 µM | 340,000 compounds, 0.51% hits; in the data active = inhibition above about 40%
Target sequence (Q9Y4P1 whole entry, looked up): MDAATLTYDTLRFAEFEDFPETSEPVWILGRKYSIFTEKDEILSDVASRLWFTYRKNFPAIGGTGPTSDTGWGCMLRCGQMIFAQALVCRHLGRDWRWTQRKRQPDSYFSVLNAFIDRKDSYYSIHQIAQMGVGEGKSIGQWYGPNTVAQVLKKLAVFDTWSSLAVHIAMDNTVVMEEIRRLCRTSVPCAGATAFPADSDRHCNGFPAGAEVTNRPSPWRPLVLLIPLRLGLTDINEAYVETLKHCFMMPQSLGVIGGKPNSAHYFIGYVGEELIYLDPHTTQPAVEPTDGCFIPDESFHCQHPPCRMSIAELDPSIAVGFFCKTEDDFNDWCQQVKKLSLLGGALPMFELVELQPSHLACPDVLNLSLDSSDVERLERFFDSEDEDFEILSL
A1 inh = inhibitors of the anti-apoptotic protein A1, read as caspase activation; MEF A1-2A-BIM cells, Caspase-Glo 3/7 luminescence, 3 h; percent of clofoctol response, vehicle zero; caspase activation, % (no concentration beside the values); 330,000 compounds, 0.066% hits;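 active = over half of replicate activation scores above 10%, or exactly half above 10 with the replicate mean above 10; inconclusive = replicate mean below 10 yet half the replicates above 10; inactive = over half of replicates below 10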
AI-2 QS modul = Vibrio harveyi AI-2 quorum sensing modulation; Vibrio harveyi JMH597 AI-2 luminescence/OD600 ratio, 9 h; active compounds read low; strain lacks LuxN and CqsS sensors; 0 = neutral-control median; activity change, % at 7.5 µM; 300,000 compounds, 0.4% hits; AID 2094; in the data active = activity change below about -75%, passing the limit was not always enough; inconclusive = no clear call, values can overlap the other calls;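 note: luminescence divided by OD600 gain over 9 h not by final OD600 alone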
LANA-H2A inh = blocks KSHV LANA binding to histone H2A/H2B; cell-free LANA-H2A/H2B peptide, fluorescence polarization; inhibition, % (no concentration beside the values); 320,000 compounds, 0.6% hits; AID 2629; in the data active = inhibition mostly above about 10%, no sharp cut-off; inactive = mostly below about 6.7%
An asterisk follows results filed as active; ? = inconclusive; . = no result shown; + = active, no number. Only some compounds are listed: those with a hit (about 1.8% of all), similar ones and a draw of the others.

SMILES | HDAC3 inh | HKDC1 inhibitor | ATG4B inh | A1 inh | AI-2 QS modul | LANA-H2A inh
Cc1ccc(-c2[nH]ncc2/C=N/n2c(COc3ccccc3)nc3ccccc3c2=O)cc1 | 3 | -6 | -9 | 0 | 34 | -5
Cc1cc(NC(=S)NC(=O)c2ccco2)c2ccccc2n1 | 8 | -4 | -10 | -1 | 6 | 17*
Cn1c(=O)c(C(=O)NCCO)c(O)c2ccccc21 | 1 | -1 | -4 | 1 | 12 | 9.6*
CCOc1ccccc1C(=O)OCC(=O)NCC1CCCCC1 | -4 | -6 | -2 | 1 | 8 | 0
CCCC(=O)n1nc(-c2ccc(Cl)cc2)nc1SC | 32* | 4 | 2 | -1 | 23 | 12
CCOC(=O)C(NC(=O)N(C)C)(Nc1sc(C)c(CC)c1C#N)C(F)(F)F (stereo not given) | 32* | -12 | -6 | 0 | 1 | 4
O=c1c2c3nc4ccccc4nc3n(-c3ccc4c(c3)OCCO4)c2ncn1C1CCCC1 | -16 | 48* | -5 | -1 | . | 0
CCOC(=O)C1=C(COC(=O)c2ccc(OC)c(S(=O)(=O)N3CCOCC3)c2)NC(=O)NC1C (stereo not given) | . | -5 | -36 | . | . | .
O=C(COc1ccccc1)Nc1ccc(S(=O)(=O)N2CCCC2)cc1 | . | 2 | -8 | . | -95* | .
CCCCCC(O)(c1ccc(OCC)cc1)C(CN1CCOCC1)c1ccccc1 (stereo not given) | 26* | 6 | -3 | 0 | 6 | -2
O=C(CSc1ncnc2ccccc12)N1CCNC1=O | 1 | -9 | 3 | 0 | . | -13
O=C(Nc1ccn(Cc2ccc(Cl)cc2)n1)c1ccccc1 | ? | -5 | 5 | -1 | -87* | 1
CC1=NN(C(=O)c2ccc(C)o2)C(O)(c2ccccc2)C1 (stereo not given) | -4 | -4 | -3 | 0 | . | -476
COc1ccc(C(=O)NCC2CCCN2S(=O)(=O)c2cccs2)cc1 (stereo not given) | -6 | 3 | -5 | 1 | 16 | 2
COc1ccc2[nH]c3c(c2c1)CCNC3C1CC=C(C)CC1 (stereo not given) | 1 | -10 | 1 | 0 | 15 | -10
COc1cccc(Cn2cc(C)cc(NC(=O)NCc3ccccc3)c2=O)c1 | 2 | 2 | 13 | 0 | -3 | 23*
CC1=CC(=O)c2ccccc2C1=O | -7 | 0 | -7 | 1 | 19 | -8
c1ccc(NCc2nc(-c3ccccc3)no2)cc1 | 0 | 0 | 6 | 0 | -87* | -2
COc1ccc(F)cc1S(=O)(=O)NC1CCCC1 | -2 | 6 | 0 | -1 | 22 | 82*
COc1ccc(-c2nnc(NC(=O)c3ccc([N+](=O)[O-])o3)o2)c(OC)c1 | -3 | 4 | -4 | 0 | -88* | -4
Cc1ccc(C)c(S(=O)(=O)Nc2ccc(C(=O)NCC(c3ccco3)N(C)C)cc2)c1 (stereo not given) | -5 | -1 | -3 | 0 | 27 | 4
COc1ccc(Cn2c(-c3ccc(OC)cc3)nc3ccccc32)cc1 | 0 | -3 | -1 | 1 | 15 | 4
CCC(=O)n1nc(-c2ccc(Cl)cc2)nc1SC | -3 | -3 | 4 | -1 | -1 | 2
COCCOC(=O)c1[nH]c2c(c1C)C(=O)CC(c1cccs1)C2 (stereo not given) | . | -5 | 4 | . | -5 | .
CC(C)(C)[C@H](N)C(=O)N[C@H]1CCC2C3CC=C4C[C@@H](O)CC[C@]4(C)C3CC[C@@]21C (stereo not given in full) | -1 | 3 | -3 | 11* | . | -1
SMILES | HDAC3 inh | HKDC1 inhibitor | ATG4B inh | A1 inh | AI-2 QS modul | LANA-H2A inh
O=C1C(O)CCN1C1CCCCC1 (stereo not given) | . | -9 | -9 | . | . | .
COc1ccc(CCNC(=O)C2CCCN(S(=O)(=O)c3ccc(F)cc3)C2)cc1OC (stereo not given) | -1 | -1 | -6 | 0 | 28 | -1
O=C(c1ccc(-c2cccc(C(F)(F)F)c2)o1)N1CCCC(C(F)(F)F)C1 (stereo not given) | 30* | 1 | 3 | ? | 16 | -2
Cc1cc(SCC(=O)OCC(=O)N2CCN(C(=O)c3ccco3)CC2)c(C)cc1Br | 6 | 11 | -26 | 0 | 23 | -6
CCn1c(O)c(C2=NCCCC2)c2ccccc21 | -3 | -3 | 12 | 0 | 20 | 1
CCn1cc(C(=O)NCCCOC)c(=O)c2cc(S(=O)(=O)N3CCCC3)ccc21 | 10 | -4 | 3 | 0 | 13 | 14*
Cc1ccc(N(C(=O)CCC(=O)Nc2ccccn2)C(C(=O)NC(C)C)c2ccc(F)cc2)cc1 (stereo not given) | -2 | 2 | -1 | 0 | 18 | 18*
Cc1n[nH]c(C)c1Sc1ccccc1N=Cc1cc(Cl)cc([N+](=O)[O-])c1O | 3 | 9 | 9 | 2 | 19 | -3
O=C(CCn1nc(-c2ccc(Cl)cc2)ccc1=O)N1CCN(c2ccccc2)CC1 | 1 | -2 | -8 | 0 | 11 | 5
CCc1noc(C)c1C(=O)N1CCCC(C(=O)c2ccc(OC)c(F)c2)C1 (stereo not given) | -10 | 2 | -1 | 0 | 31 | 14*
OCCCc1nc2n(n1)C(c1cccs1)C=C(c1ccccc1)N2 (stereo not given) | -36 | . | . | 0 | -2 | 68*
C[C@H](NC(=O)c1nc[nH]c1C(=O)N[C@@H](Cc1ccccc1)C(=O)OC(C)(C)C)c1ccccc1 | 28* | 7 | 2 | 0 | 37 | -3
Cc1cc(-c2nn(-c3ccccc3F)cc2CN2CCC(O)CC2)c(C)s1 | -3 | -2 | -4 | 1 | 29 | 34*
Cc1oc(-c2ccccc2Cl)nc1CS(=O)CC(=O)NCc1ccco1 (stereo not given) | -2 | -3 | -1 | 0 | 10 | -6
O=C(COc1ccc([N+](=O)[O-])cc1)Nc1ccc(N2CCN(C(=O)c3ccco3)CC2)cc1 | 0 | 2 | 0 | 0 | -2 | 28*
O=C(COC(=O)c1cc[n+]([O-])cc1)Nc1ccccc1Sc1ccccc1 | -3 | -8 | 0 | -1 | 5 | 140*
O=C(O)COc1ccccc1-c1nc(-c2ccccc2)c(-c2ccccc2)[nH]1 | -61 | 6 | 4 | 0 | 30 | -2
Cc1c(C=O)c(=O)n(-c2ccccc2)n1C | -6 | -10 | 3 | 0 | -6 | 5
O=C(Nc1nc(-c2ccccn2)cs1)c1ccc(Br)s1 | 1 | 3 | 12 | -2 | -95* | 0
C/C(=N\Nc1nncc2ccccc12)c1ccc(O)cc1 | 1 | -2 | -1 | 0 | 17 | 12*
c1ccc(CSc2nnc(-c3c[nH]c4ccccc34)o2)cc1 | -8 | 2 | 19 | 0 | -82* | 1
CC1=C/C(=C\c2ccc(Br)o2)C(=O)O1 | 3 | 3 | 4 | 0 | 7 | -2
Cc1ccc(NC(=O)CN(C)C(=O)c2ccccc2Cc2ccccc2)cc1 | . | 1 | -10 | . | . | .
C/C=C1\NC(=O)[C@H](CC(N)=O)N(C)C(=O)C([C@@H](C)O)NC(=O)C(CCCc2ccc(OC)cc2)NC(=O)[C@H](C(C)C)NC(=O)/C(=C\C)NC(=O)[C@H](O)[C@@H](C[C@@H](O)CCCCCCC)NC(=O)[C@H](C)NC(=O)CN(C)C(=O)[C@H](CCC(N)=O)NC1=O (stereo not given in full) | . | 0 | -6 | . | . | .
COc1cc(C=NNC(=O)Cn2nc(C)cc2C)ccc1OC(=O)C1CC1 | 2 | -3 | -4 | 1 | . | -3
CCOc1ccc(-n2c(SCC(=O)Nc3ccc(OC)cc3)nc3c(c2=O)SCC3)cc1 | -2 | -4 | 10 | 0 | -2 | -1
